The text below walks through data of ChEMBL document CHEMBL1126265, “Novel 5-HT3 antagonists: indol-3-ylspiro(azabicycloalkane-3,5'(4'H)-oxazoles)” (J Med Chem, 1992).

Assay [1] deals with T1, Serotonin 3 (5-HT3) receptor (Rattus norvegicus, UniProt P35563+Q9JJ16).
T1 sequence (P35563 whole entry): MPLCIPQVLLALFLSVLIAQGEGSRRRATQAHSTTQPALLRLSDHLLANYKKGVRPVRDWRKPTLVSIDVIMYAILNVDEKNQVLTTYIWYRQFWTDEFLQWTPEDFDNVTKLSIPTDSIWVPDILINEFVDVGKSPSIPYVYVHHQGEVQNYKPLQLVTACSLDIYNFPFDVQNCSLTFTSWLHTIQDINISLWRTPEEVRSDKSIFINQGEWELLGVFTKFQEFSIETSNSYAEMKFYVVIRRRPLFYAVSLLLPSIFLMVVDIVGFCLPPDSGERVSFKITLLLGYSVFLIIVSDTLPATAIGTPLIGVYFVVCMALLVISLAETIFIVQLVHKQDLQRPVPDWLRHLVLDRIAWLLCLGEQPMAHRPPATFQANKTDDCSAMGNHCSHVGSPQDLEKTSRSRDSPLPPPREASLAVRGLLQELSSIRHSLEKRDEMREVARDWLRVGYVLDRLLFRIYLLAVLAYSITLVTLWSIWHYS
T1 sequence (Q9JJ16 whole entry): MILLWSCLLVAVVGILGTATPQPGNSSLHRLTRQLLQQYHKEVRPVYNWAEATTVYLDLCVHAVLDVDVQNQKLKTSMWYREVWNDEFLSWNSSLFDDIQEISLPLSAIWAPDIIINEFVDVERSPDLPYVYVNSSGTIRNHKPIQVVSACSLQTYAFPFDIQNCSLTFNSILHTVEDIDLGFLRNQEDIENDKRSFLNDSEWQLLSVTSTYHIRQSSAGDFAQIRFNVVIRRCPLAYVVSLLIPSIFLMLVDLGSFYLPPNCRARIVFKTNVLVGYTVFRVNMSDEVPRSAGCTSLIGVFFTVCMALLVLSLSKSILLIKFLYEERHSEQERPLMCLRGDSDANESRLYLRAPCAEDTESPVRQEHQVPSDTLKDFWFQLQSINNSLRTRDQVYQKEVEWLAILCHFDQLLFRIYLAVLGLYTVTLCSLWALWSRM
Kind of assay: Displacement of [3H]Q-ICS-205-930 from 5-hydroxytryptamine 3 receptor recognition sites in rat brain membranes. In kind it is cell membranes. In short, it runs like this: (§1)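 Value reported as mean ± SEM where n ≥ 3 independent determinations; where no SEM is given, mean of two independent determinations, individual values typically within ±10% of the mean.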
(Loss of bound radioactivity is the signal in a displacement assay; it reports binding, not function.)

The target in assay [2] is T1, Serotonin 3 (5-HT3) receptor. Kind of assay: Compound was evaluated for the displacement of [3H]Q-ICS-205-930 from 5-HT3 recognition sites in rat brain membranes. In kind it is cell membranes. The procedure, abridged:
as §1

Take `Cn1cc(C2=NC[C@]3(CN4CCC3CC4)O2)c2ccccc21`: in assay [1], the IC50 (commonly the concentration that gives 50% inhibition) is 0.00288 µM. As to `Cn1cc(C2=NCC3(CN4CCC3CC4)O2)c2ccccc21` (stereo not given), in assay [1], the IC50 was 0.00316 µM. This IC50 and that of the compound before are within 1.5-fold of each other. As for `Cn1cc(C2=NC[C@@]3(CN4CCC3CC4)O2)c2ccccc21`, the IC50 in assay [1] was 0.00257 µM. This IC50 and that of the compound before are within 1.5-fold of each other. `C#CCn1cc(C2=NCC3(CN4CCC3CC4)O2)c2ccccc21` (stereo not given) had an IC50 in assay [1] of 0.00617 µM. In the case of `Cn1c([Si](C)(C)C)c(C2=NCC3(CN4CCC3CC4)O2)c2ccccc21` (stereo not given), in assay [2], the concentration for half-maximal inhibition (IC50) is 0.155 µM. Regarding `Cn1cc(C2=NCC3(CN4CCC3CC4)O2)c2cc(N)ccc21` (stereo not given), in assay [1], the half-maximal inhibitory concentration (IC50) was 0.575 µM.

Take `Cc1ccc2c(c1)c(C1=NCC3(CN4CCC3CC4)O1)cn2C` (stereo not given): in assay [1], the half-maximal inhibitory concentration (IC50) was 0.132 µM. `Cc1cccc2c(C3=NCC4(CN5CCC4CC5)O3)cn(C)c12` (stereo not given): in assay [1], the half-inhibitory concentration (IC50) was 0.00891 µM.

`CN1CCC2(CC1)CN=C(c1cn(C)c3ccccc13)O2` gave a half-inhibitory concentration (IC50) in assay [1] of 0.158 µM.

For the compound `Cn1cc(C2=NCC3(CC4CCC(C3)N4Cc3ccccc3)O2)c2ccccc21` (stereo not given), the IC50 in assay [1] is 0.174 µM. As to `Cn1cc(C2=NCC3(CN4CCC3CC4)O2)c2cc(F)ccc21` (stereo not given), in assay [1], the concentration for half-maximal inhibition (IC50) is 0.0148 µM.

`Cn1cc(C2=NCC3(C[N+]4([O-])CCC3CC4)O2)c2ccccc21` (stereo not given) showed an IC50 in assay [1] of 2.63 µM. This IC50 is about 180-fold higher than that of the compound before. The same measure, in the same setting: under `c1ccc2c(C3=NCC4(CN5CCC4CC5)O3)[nH]nc2c1` (stereo not given) stands 0.0263 µM. On to `c1ccc2c(C3=NCC4(CN5CCC4CC5)O3)csc2c1` (stereo not given), for which, in assay [1], the IC50 was 0.0269 µM. In assay [1], `Cn1c(I)c(C2=NCC3(CN4CCC3CC4)O2)c2ccccc21` (stereo not given) showed an IC50 of 0.0269 µM. The compound `Cn1cc(C2=NCC3(CC4CCC(C3)N4)O2)c2ccccc21` (stereo not given) had an IC50 in assay [1] of 0.0112 µM. In assay [1], `Cn1cc(C2=NC[C@@]3(C[N@@]4CC[C@@H]3C4)O2)c2ccccc21` showed a 50% inhibitory concentration (IC50) of 0.00347 µM. Same read-out and setting: under `C=CCn1cc(C2=NCC3(CN4CCC3CC4)O2)c2ccccc21` (stereo not given) stands 0.00794 µM. The compound `CCn1cc(C2=NCC3(CN4CCC3CC4)O2)c2ccccc21` (stereo not given) had an IC50 in assay [1] of 0.0135 µM. Against the preceding compound, the IC50 is about 1.7-fold higher. On the same count and under the same terms, in the case of `CC(=O)c1c(C2=NCC3(CN4CCC3CC4)O2)c2ccccc2n1C` (stereo not given) it was 0.00646 µM.

As to `Cn1cc(C2=NC[C@]3(C[N@@]4CC[C@@H]3C4)O2)c2ccccc21`, the IC50 in assay [1] is 0.00309 µM.

In assay [1], `COc1ccc2c(c1)c(C1=NCC3(CN4CCC3CC4)O1)cn2C` (stereo not given) showed an IC50 of 0.263 µM. `COc1cccc(C2=NCC3(CN4CCC3CC4)O2)c1` (stereo not given) had a half-maximal inhibitory concentration (IC50) in assay [1] of 0.407 µM. In the case of `c1ccc2c(c1)c(C1=NCC3(CN4CCC3CC4)O1)cn2CC1CC1` (stereo not given), the half-maximal inhibitory concentration (IC50) in assay [1] was 0.0132 µM. `Cn1cc(C2=NCC3(CCN4CCCC3C4)O2)c2ccccc21` (stereo not given) had a half-inhibitory concentration (IC50) in assay [1] of 0.00112 µM. As to `Cn1cc(C2=NCC3(CN4CCC3CC4)O2)c2cc(O)ccc21` (stereo not given), in assay [1], the half-maximal inhibitory concentration (IC50) was 0.195 µM. With `Cn1cc(C2=NCC3(CN4CCC3CC4)O2)c2cc([N+](=O)[O-])ccc21` (stereo not given), the IC50 in assay [1] is 0.229 µM. `c1ccc2c(C3=NCC4(CN5CCC4CC5)O3)c[nH]c2c1` (stereo not given) gave a concentration for half-maximal inhibition (IC50) in assay [1] of 0.00479 µM. Regarding `Cn1cc(C2=NCC3(C[N+]4(C)CCC3CC4)O2)c2ccccc21` (single isomer, unassigned; 22n), the IC50 in assay [1] is 0.0427 µM. On the same count and under the same terms, in the case of `Cn1cc(C2=NCC3(C[N+]4(C)CCC3CC4)O2)c2ccccc21` (single isomer, unassigned; 22o) it was 0.0102 µM. With `CN1C2CCC1CC1(CN=C(c3cn(C)c4ccccc34)O1)C2` (stereo in doubt; 22b), in assay [1], the IC50 is 0.00457 µM.

`Cn1cc(C2=NCC3(CC4CCC(C3)[N+]4(C)C)O2)c2ccccc21` (stereo in doubt; 22c) gave an IC50 in assay [1] of 0.00501 µM. For `CN1C2CCC1CC1(CN=C(c3cn(C)c4ccccc34)O1)C2` (stereo in doubt; 22d), in assay [1], the concentration for half-maximal inhibition (IC50) is 0.00631 µM. In the case of `Cn1cc(C2=NCC3(CC4CCC(C3)[N+]4(C)C)O2)c2ccccc21` (stereo in doubt; 22e), the concentration for half-maximal inhibition (IC50) in assay [1] is 0.00331 µM. Compared with the last compound, the IC50 is about 1.9-fold lower. In the case of `CN1[C@@H]2CC[C@H]1C[C@@H](OC(=O)c1c[nH]c3ccccc13)C2` [TROPISETRON], the 50% inhibitory concentration (IC50) in assay [2] is 0.00126 µM.
